Here are results for 14 compounds from ChEMBL document CHEMBL1667815, “Pharmacophore models based studies on the affinity and selectivity toward 5-HT1A with reference to α1-adrenergic receptors among arylpiperazine derivatives of phenytoin” (Bioorg Med Chem, 2011).

As a reminder, the Ki is a dissociation constant, usually derived from enzyme kinetics or from competition with a known ligand. A high value points to weaker binding. The term pKb denotes −log10 of the Kb, conventionally taken in molar units. Lower therefore signals a large Kb.

For assay [1], the target named is T1, 5-hydroxytryptamine receptor 1A (Rattus norvegicus) (UniProt P19327).
T1 sequence (whole entry): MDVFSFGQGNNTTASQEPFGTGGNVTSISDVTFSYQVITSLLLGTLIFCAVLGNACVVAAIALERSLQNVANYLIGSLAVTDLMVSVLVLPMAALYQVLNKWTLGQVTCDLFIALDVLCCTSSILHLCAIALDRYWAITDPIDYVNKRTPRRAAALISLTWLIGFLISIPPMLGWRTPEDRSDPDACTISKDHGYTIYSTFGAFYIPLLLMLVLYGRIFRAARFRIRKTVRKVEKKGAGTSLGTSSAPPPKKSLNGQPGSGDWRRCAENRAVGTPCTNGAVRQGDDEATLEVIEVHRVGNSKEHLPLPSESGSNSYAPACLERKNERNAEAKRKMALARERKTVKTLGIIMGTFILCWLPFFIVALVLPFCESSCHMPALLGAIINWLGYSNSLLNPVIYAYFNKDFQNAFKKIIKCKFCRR
As to the kind of experiment: Displacement of [3H]-8-OH-DPAT from 5-HT1A receptor in rat hippocampal membranes by liquid scintillation counting. It counts as cell membranes. The settings on record: Hippocampus, Membrane. The procedure, abridged: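 Native 5-HT1A sites in rat hippocampal membranes, labelled with [3H]-8-OH-DPAT (170.2 Ci/mmol). Each compound was tested at two concentrations (0.1 and 1), each in triplicate. Bound radioactivity was counted by liquid scintillation. Ks values were estimated from three independent binding experiments and reproduced within 20%.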
(Displacement assays read how much labelled ligand stays bound in the presence of the test substance.)

For another assay, the species on record is Rattus norvegicus. As to the kind of experiment: Selectivity ratio of Ki for alpha1-adrenergic receptor in rat cerebral cortex membranes to Ki for 5-HT1A receptor in rat hippocampal membranes. The format is cell membranes. The note with it: Membrane.
The target of assay [2] is T2, Adrenergic receptor alpha-1 (Rattus norvegicus, UniProt P15823+P23944+P43140).
T2 sequence (P15823 whole entry): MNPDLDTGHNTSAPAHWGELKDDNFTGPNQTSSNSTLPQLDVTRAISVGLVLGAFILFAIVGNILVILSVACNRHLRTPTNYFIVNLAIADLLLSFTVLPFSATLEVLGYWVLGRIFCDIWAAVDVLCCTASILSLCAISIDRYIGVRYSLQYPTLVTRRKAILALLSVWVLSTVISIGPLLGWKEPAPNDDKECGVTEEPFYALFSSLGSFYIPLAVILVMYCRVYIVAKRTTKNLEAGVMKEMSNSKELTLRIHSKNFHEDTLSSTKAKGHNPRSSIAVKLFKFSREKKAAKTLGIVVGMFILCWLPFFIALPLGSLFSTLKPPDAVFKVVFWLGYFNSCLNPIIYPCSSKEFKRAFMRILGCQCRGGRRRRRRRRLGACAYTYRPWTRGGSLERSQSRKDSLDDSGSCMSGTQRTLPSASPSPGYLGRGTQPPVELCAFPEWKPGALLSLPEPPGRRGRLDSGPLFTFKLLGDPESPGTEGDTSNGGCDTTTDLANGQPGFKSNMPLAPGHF
T2 sequence (P23944 whole entry): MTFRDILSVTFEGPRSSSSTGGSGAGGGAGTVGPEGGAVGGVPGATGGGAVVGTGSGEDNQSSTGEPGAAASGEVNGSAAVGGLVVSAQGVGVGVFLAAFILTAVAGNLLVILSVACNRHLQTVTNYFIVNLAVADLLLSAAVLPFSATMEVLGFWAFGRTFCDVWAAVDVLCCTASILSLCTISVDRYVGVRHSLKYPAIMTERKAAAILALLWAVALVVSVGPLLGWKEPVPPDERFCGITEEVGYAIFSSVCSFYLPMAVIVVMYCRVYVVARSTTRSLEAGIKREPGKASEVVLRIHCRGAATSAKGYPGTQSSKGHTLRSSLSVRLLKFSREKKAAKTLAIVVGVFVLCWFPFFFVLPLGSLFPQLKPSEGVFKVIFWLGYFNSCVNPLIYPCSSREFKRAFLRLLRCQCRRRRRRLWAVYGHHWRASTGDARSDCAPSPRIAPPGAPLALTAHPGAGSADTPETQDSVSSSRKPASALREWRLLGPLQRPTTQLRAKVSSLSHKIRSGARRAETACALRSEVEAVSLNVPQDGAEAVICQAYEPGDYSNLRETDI
T2 sequence (P43140 whole entry): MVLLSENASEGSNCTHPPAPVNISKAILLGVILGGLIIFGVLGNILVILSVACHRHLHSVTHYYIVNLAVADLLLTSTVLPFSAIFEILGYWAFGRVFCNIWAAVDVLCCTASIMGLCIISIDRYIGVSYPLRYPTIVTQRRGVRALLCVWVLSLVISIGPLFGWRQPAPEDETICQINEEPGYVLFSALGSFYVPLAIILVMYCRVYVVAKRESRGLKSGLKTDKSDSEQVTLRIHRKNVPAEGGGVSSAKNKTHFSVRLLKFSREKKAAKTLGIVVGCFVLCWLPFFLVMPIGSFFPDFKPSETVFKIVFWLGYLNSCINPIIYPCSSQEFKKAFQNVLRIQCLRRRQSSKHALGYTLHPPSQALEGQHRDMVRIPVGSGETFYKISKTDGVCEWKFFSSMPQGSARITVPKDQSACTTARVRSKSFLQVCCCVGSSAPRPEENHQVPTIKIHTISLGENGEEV
As to the kind of experiment: Displacement of [3H]-prazosin from alpha1-adrenergic receptor in rat cerebral cortex membranes after 30 mins by scintillation counting. The format is cell membranes, Membrane.

In assay [3] the target is Adrenergic receptor alpha-1 (Rattus norvegicus) (UniProt P15823+P23944+P43140). The note with it: Wistar, Thoracic aorta.

The structures appear in SMILES notation.

In turn, `CCN1C(=O)N(CC(O)CN2CCN(c3ccccc3)CC2)C(c2ccccc2)(c2ccccc2)C1=O` (racemic) gave a Ks in assay [1] of 610 nM.

Compound `COc1ccccc1N1CCN(CC(O)CN2C(=O)NC(=O)C2(c2ccccc2)c2ccccc2)CC1` (racemic) registered a Ks in assay [1] of 95 nM. With `O=C1NC(=O)C(c2ccccc2)(c2ccccc2)N1CC(O)CN1CCN(c2ccccc2)CC1` (racemic), the Ks in assay [1] is 573 nM.

With `CCOc1ccccc1N1CCN(CC(O)CN2C(=O)N(CC(=O)OC)C(=O)C2(c2ccccc2)c2ccccc2)CC1` (racemic), the Ks in assay [1] was found to be 37 nM. In turn, `CCOc1ccccc1N1CCN(CC(CN2C(=O)N(C)C(=O)C2(c2ccccc2)c2ccccc2)OC(C)=O)CC1` (racemic) registered a Ks in assay [1] of 38 nM.

With `CCOC(=O)CN1C(=O)N(CC(O)CN2CCN(c3ccccc3OC)CC2)C(c2ccccc2)(c2ccccc2)C1=O` (racemic), the Ks in assay [1] came out at 88 nM. In assay [1], `COC(=O)CN1C(=O)N(CC(O)CN2CCN(c3ccccc3OC)CC2)C(c2ccccc2)(c2ccccc2)C1=O` (racemic) had a Ks of 86 nM. For the same compound, in the assay filed under Rattus norvegicus, the Ratio was 2.29. `CCOC(=O)C(C)N1C(=O)N(CC(O)CN2CCN(c3ccccc3OC)CC2)C(c2ccccc2)(c2ccccc2)C1=O` (racemic) registered a Ks in assay [1] of 30 nM. Also, the Ratio in the assay filed under Rattus norvegicus is 4.52. Regarding `CCOc1ccccc1N1CCN(CC(O)CN2C(=O)N(C(C)C(=O)OC)C(=O)C2(c2ccccc2)c2ccccc2)CC1` (racemic), the Ks in assay [1] stood at 28 nM. In assay [1], `COc1ccccc1N1CCN(CC(O)CN2C(=O)N(CC(=O)O)C(=O)C2(c2ccccc2)c2ccccc2)CC1.Cl` (racemic) registered a Ks of 575 nM. In addition, the inhibition constant (Ki) in assay [2] worked out at 4.8 µM. Further, the Ratio in the assay listed under Rattus norvegicus worked out at 8.35. With `CCOc1ccccc1N1CCN(CC(O)CN2C(=O)N(C)C(=O)C2(c2ccccc2)c2ccccc2)CC1` (racemic), the Ks in assay [1] was found to be 7 nM. For the same compound, the Ratio in the assay filed under Rattus norvegicus is 17.4.

Compound `COC(=O)C(C)N1C(=O)N(CC(O)CN2CCN(c3ccccc3OC)CC2)C(c2ccccc2)(c2ccccc2)C1=O` (racemic) showed a Ks in assay [1] of 104 nM. Also, in the assay listed under Rattus norvegicus, the Ratio is 1.

Compound `COc1ccccc1N1CCN(CC(O)CN2C(=O)N(C)C(=O)C2(c2ccccc2)c2ccccc2)CC1` (racemic) gave a Ks in assay [1] of 22 nM.

Take `CCOc1ccccc1N1CCN(CC(O)CN2C(=O)NC(=O)C2(c2ccccc2)c2ccccc2)CC1` (racemic): the Ks in assay [1] was 83 nM. This compound yielded a negative-log Kb (pKb) in assay [3] of 7.44.
